Laboratory results taken from ChEMBL document CHEMBL1124360, “Dihydropyrimidines: novel calcium antagonists with potent and long-lasting vasodilative and antihypertensive activity” (J Med Chem, 1989).

Assays:
[1] = system: Canis familiaris; assay: Effective dose that lowers vascular resistance by, 30% in dogs when administered intravenously; format: functional; details: Canis lupus familiaris, iv
In short: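 Mongrel dogs (7-15 kg, either sex) are anesthetized with thiopental 30 mg/kg iv or ip, then urethane 400 mg/kg plus α-chloralose 60 mg/kg iv, and ventilated. Left vertebral flow is measured by electromagnetic probe and femoral arterial pressure is recorded. Resistance is pressure divided by flow. Compounds in ethanol are given iv at 0.05 mL/kg in cumulative rising doses; the dose cutting resistance 30% is taken (N = 3).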

[2] = species on record: Canis familiaris; assay: Effective dose against atrioventricular conduction in dogs at which they prolong atrioventricular conduction time by 30%; format: functional; details: Canis lupus familiaris
In short: (§1)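 Anesthetized open-chest dogs; atrium paced with square-wave pulses of 1.5-2.5 V, 2 ms, at 2.5 Hz. AV conduction time is the interval between atrial and ventricular electrograms. Compounds are dissolved in 100% DMSO and injected iv into the femoral vein at 0.05 mL/kg. Reported as the dose prolonging AVCT by 30% (mean ± SE, N = 4-5) or the dose inducing AV block.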

[3] = system: Canis familiaris; assay: (§2) Time to peak response on lowering of vascular resistance, in dogs when administered intravenously; format: ADME, organism-based, Canis lupus familiaris; details: dog, in vivo, iv
[4] = species on record: Canis familiaris; assay: Dose at which compound induce atrioventricular block in dogs; range is 100-3000; format: functional, Canis lupus familiaris; in short: as §1
[5] = target: T1, Voltage-gated L-type calcium channel (Rattus norvegicus, UniProt P22002+Q02485+P27732); assay: Inhibition of [3H]nitrendipine binding to L-type calcium channels of rat cerebral cortex; format: tissue-based
In short: (§3)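 Rat cerebral cortex is homogenized in ice-cold 50 mM Tris-HCl pH 7.7 and washed by repeated 40000g spins. Homogenate is incubated with 0.2 nM [³H]nitrendipine and drug for 1 h at 25 °C, then vacuum-filtered on glass-fiber filters and counted by liquid scintillation. Nonspecific binding is defined with 1 μM unlabeled nitrendipine.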

[6] = system: Canis familiaris; assay: as §2; format: organism-based, Canis lupus familiaris; details: dog, in vivo, iv
[7] = species on record: Canis familiaris; assay: Dose at which compound induce atrioventricular block in dogs; AV means atrioventricular; range is 1000-3000; format: functional, Canis lupus familiaris; in short: as §1
[8] = target: T1, Voltage-gated L-type calcium channel; assay: Inhibition of [3H]- Nitrendipine binding to L-type calcium channels of rat cerebral cortex; format: tissue-based; in short: as §3
[9] = species on record: Canis familiaris; assay: Dose at which compound induce atrioventricular block in dogs; range is 100-300; format: functional, Canis lupus familiaris; in short: as §1

Structure (SMILES) | ED30 [1] | further results
CCCCCCCOC(=O)N1C(C)=NC(C)=C(C(=O)OCC)C1c1ccccc1[N+](=O)[O-] (configuration not stated) | 3.2 µg/kg | –
COC(=O)C1=C(C)NC(C)=C(C(=O)OCCN(C)Cc2ccccc2)C1c1cccc([N+](=O)[O-])c1 (configuration not stated) [NICARDIPINE] | 3 µg/kg | ED30 [2]: 175 µg/kg; Tp [3]: 1.2 min; AV block [4]: 100 µg/kg; IC50 [5]: 2.66 nM
CC1=NC(C)=C(C(=O)OC(C)C)C(c2ccccc2[N+](=O)[O-])N1C(=O)OCCN(Cc1ccccc1)c1ccccc1 (configuration not stated) | 0.74 µg/kg | Tp [6]: 1.9 min
CC1=NC(C)=C(C(=O)OCC2CC2)C(c2ccccc2[N+](=O)[O-])N1C(=O)OCCN(CCCc1ccccc1)Cc1ccccc1 (configuration not stated) | 4.3 µg/kg | AV block [7]: 1000 µg/kg; ED30 [2]: 843 µg/kg; Tp [6]: 4.8 min
CO/C(O)=C1/C(C)=NC(C)=C(C(=O)OCCN2CCN(C(c3ccccc3)c3ccccc3)CC2)C1c1cccc([N+](=O)[O-])c1 (configuration not stated) | – | IC50 [8]: 8.68 nM
CC1=C(C(=O)OC(C)C)C(c2ccccc2[N+](=O)[O-])N(C(=O)OCCN(Cc2ccccc2)Cc2ccc3ccccc3c2)C(C(C)C)=N1 (configuration not stated) | > 100 µg/kg | –
CCOC(=O)C1=C(COCCN(Cc2ccccc2)Cc2ccc(Cl)c(Cl)c2)N=C(C)N(C(=O)OC)C1c1ccccc1[N+](=O)[O-].Cl (configuration not stated) | > 100 µg/kg | –
CCOC(=O)N1C(C)=NC(C)=C(C(=O)OCCN(C)Cc2ccccc2)C1c1ccccc1[N+](=O)[O-] (configuration not stated) | 13 µg/kg | –
CCC1N=C(C)/C(=C(/O)OC(C)C)C(c2ccccc2[N+](=O)[O-])N1C(=O)OCN(Cc1ccccc1)Cc1ccc(Cl)c(Cl)c1 (configuration not stated) | 19.5 µg/kg | Tp [6]: 5.5 min
CCCCCCCOC(=O)N1C(=O)NC(C)=C(C(=O)OCC2CC2)C1c1cccc([N+](=O)[O-])c1 (configuration not stated) | 3 µg/kg | –
CCOC(=O)N1C(C(F)(F)F)=NC(C)=C(C(=O)OC(C)C)C1c1ccccc1[N+](=O)[O-] (configuration not stated) | 8.3 µg/kg | –
CC1=NC(C)=C(C(=O)OCC2CC2)C(c2ccccc2[N+](=O)[O-])N1C(=O)OCCN(C/C=C/c1ccccc1)Cc1ccccc1 (configuration not stated) | 3.9 µg/kg | Tp [6]: 5.6 min
CCOC(=O)C1=C(C)N=C(C)N(C(=O)OCC)C1c1ccccc1Br (configuration not stated) | 5 µg/kg | –
CCOC(=O)C1=C(C)NC(C)=C(C(=O)OC)C1c1cccc([N+](=O)[O-])c1 (configuration not stated) [NITRENDIPINE] | 1.2 µg/kg | Tp [6]: 1 min
CCOC(=O)N1C(CC)=NC(C)=C(C(=O)OC(C)C)C1c1ccccc1[N+](=O)[O-] (configuration not stated) | 8 µg/kg | –
CCCCOC(=O)C1=C(C)N=C(C)N(C(=O)OCCN(Cc2ccccc2)Cc2ccccc2)C1c1ccccc1[N+](=O)[O-] (configuration not stated) | 6.8 µg/kg | Tp [6]: 4.7 min
CCCCCCCOC(=O)C1=C(C)N=C(C)N(C(=O)OCC)C1c1ccccc1[N+](=O)[O-] (configuration not stated) | 23 µg/kg | –
CSC1=NC(C)=C(C(=O)OC(C)C)C(c2ccccc2[N+](=O)[O-])N1C(=O)OCCN(Cc1ccccc1)Cc1ccc2ccccc2c1 (configuration not stated) | > 100 µg/kg | –
CC1=C(C(=O)OC(C)C)C(c2ccccc2[N+](=O)[O-])N(C(=O)OCCN(Cc2ccccc2)Cc2ccc3ccccc3c2)C(=O)N1 (configuration not stated) | 10 µg/kg | Tp [6]: 7.8 min
CC1=C(C(=O)OC(C)C)C(c2ccccc2[N+](=O)[O-])N(C(=O)OCCN(Cc2ccccc2)Cc2ccc3ccccc3c2)C(N(C)C)=N1 (configuration not stated) | > 100 µg/kg | –
CCC1N=C(C)/C(=C(/O)OC(C)C)C(c2ccccc2[N+](=O)[O-])N1C(=O)OCN(Cc1ccccc1)Cc1ccc2ccccc2c1 (configuration not stated) | 13.5 µg/kg | Tp [6]: 7.2 min
CCOC(=O)C1=C(C)N=C(C)N(C(=O)OCC)C1c1ccccc1Cl (configuration not stated) | 5 µg/kg | –

Structure (SMILES) | ED30 [1] | further results
COC(=O)C1=C(C#N)NC(C)=C(C(=O)OC(C)C)C1c1cccc([N+](=O)[O-])c1 (configuration not stated) [NILVADIPINE] | – | AV block [9]: 100 µg/kg; ED30 [2]: 34 µg/kg; IC50 [5]: 1.04 nM
CC1=C(C(=O)OC(C)C)C(c2ccccc2[N+](=O)[O-])N(C(=O)OCCN(Cc2ccccc2)Cc2ccccc2)C(C(F)(F)F)=N1 (configuration not stated) | 6.8 µg/kg | –
CCC1=NC(C)=C(C(=O)OC(C)C)C(c2ccccc2[N+](=O)[O-])N1C(=O)OCCN(Cc1ccccc1)Cc1ccc2ccccc2c1 (configuration not stated) | 27 µg/kg | –
CCCCCCCOC(=O)N1C(=O)NC(C)=C(C(=O)OCC2CC2)C1c1ccccc1[N+](=O)[O-] (configuration not stated) | 2.3 µg/kg | Tp [6]: 1.9 min
CCCCCCCOC(=O)N1C(C)=NC(C)=C(C(=O)OCC2CC2)C1c1ccccc1[N+](=O)[O-] (configuration not stated) | 5.6 µg/kg | –
CCCCCCCOC(=O)C1=C(C)N=C(C)N(C(=O)OCCN(Cc2ccccc2)Cc2ccccc2)C1c1ccccc1[N+](=O)[O-] (configuration not stated) | > 30 µg/kg | –
COC(=O)C1=C(C)NC(C)=C(C(=O)OC)C1c1ccccc1[N+](=O)[O-] [NIFEDIPINE] | 0.5 µg/kg | Tp [3]: 0.7 min
CC1=NC(C)=C(C(=O)OC(C)C)C(c2ccccc2[N+](=O)[O-])N1C(=O)OCCN(CCc1ccccc1)Cc1ccccc1 (configuration not stated) | 1.2 µg/kg | Tp [6]: 2.7 min
CCCCCCCOC(=O)C1=C(C)N=C(C)N(C(=O)OCCCCCCC)C1c1ccccc1[N+](=O)[O-] (configuration not stated) | 180 µg/kg | –
CCOC(=O)C1=C(Cl)N=C(C)N(C(=O)OCCN(Cc2ccccc2)Cc2ccc3ccccc3c2)C1c1ccccc1[N+](=O)[O-] (configuration not stated) | 10 µg/kg | Tp [6]: 5.2 min
CC1=C(C(=O)OC(C)C)C(c2ccccc2[N+](=O)[O-])N(C(=O)OCCN(Cc2ccccc2)Cc2ccc3ccccc3c2)C=N1 (configuration not stated) | > 100 µg/kg | –
CC1=NC(C)=C(C(=O)OCC2CC2)C(c2ccccc2[N+](=O)[O-])N1C(=O)OCCN(C)Cc1ccccc1 (configuration not stated) | 0.5 µg/kg | –
CC1=C(C(=O)OCC2CC2)C(c2cccc([N+](=O)[O-])c2)N(C(=O)OCCN(C)Cc2ccccc2)C(=O)N1 (configuration not stated) | 13 µg/kg | –
CCOC(=O)C1=C(C)NC(=O)N(C(=O)OCC(c2ccccc2)c2ccccc2)C1c1cccc([N+](=O)[O-])c1 (configuration not stated) | 10.6 µg/kg | –
CC1=NC(C)=C(C(=O)OC(C)C)C(c2ccccc2[N+](=O)[O-])N1C(=O)OCCN(Cc1ccccc1)Cc1ccc(Cl)c(Cl)c1 (configuration not stated) | 2.1 µg/kg | AV block [7]: 1000 µg/kg; IC50 [8]: 2.05 nM; ED30 [2]: 596 µg/kg; Tp [3]: 10.8 min
CCOC(=O)C1=C(C)N=C(C)N(C(=O)OCC)C1c1cccc([N+](=O)[O-])c1 (configuration not stated) | 10 µg/kg | –
CC1=NC(C)=C(C(=O)OC(C)C)C(c2ccccc2[N+](=O)[O-])N1C(=O)OCCN(Cc1ccccc1)Cc1ccccc1 (configuration not stated) | 2.8 µg/kg | Tp [6]: 2.6 min
CCOC(=O)C1=C(C)N=C(C)N(C(=O)OCCN(C)Cc2ccccc2)C1c1ccccc1[N+](=O)[O-] (configuration not stated) | 0.75 µg/kg | –
CC1=NC(C)=C(C(=O)OC(C)C)C(c2ccccc2[N+](=O)[O-])N1C(=O)OCCN(Cc1ccccc1)Cc1ccc2ccccc2c1 (configuration not stated) | 1.8 µg/kg | AV block [7]: 1000 µg/kg; IC50 [8]: 7.08 nM; ED30 [2]: 762 µg/kg; Tp [3]: 7.9 min
CCOC(=O)C1=C(C)N=C(C)N(C(=O)OCC)C1c1ccccc1[N+](=O)[O-] (configuration not stated) | 3 µg/kg | –
CCOC(=O)C1=C(C)NC(=O)N(C(=O)OCCN(C)Cc2ccccc2)C1c1cccc(Cl)c1 (configuration not stated) | 43 µg/kg | –
